Source: ChEMBL document CHEMBL4325933, “Potent, Selective, and Cell-Penetrating Inhibitors of Kallikrein-Related Peptidase 4 Based on the Cyclic Peptide MCoTI-II” (ACS Med Chem Lett, 2018)
Positions of bridges follow the written chain, without caps; N, C: chain ends. Residues, ends and D or L forms follow the SMILES beside them.

How the values were obtained:
Kallikrein-4 = Kallikrein-4 (Homo sapiens, UniProt Q9Y5K2); experiment: Inhibition of KLK4 (unknown origin) expressed in sf9 cells using Ac-FVQR-pNA as substrate preincubated for 30 mins followed by substrate addition and measured for 7 mins by spectrophotometric method
[1] = Drug uptake in human HeLa cells at 4 uM using Alexa Fluor 488 conjugated test compound after 1 hr by trypan blue dye based flow cytometry relative to HIV-Tat; assay type: ADME, cell-based
How it was run: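 HeLa cells given Alexa Fluor 488-conjugated peptides (4 μM). Mean fluorescence measured by flow cytometry before and after trypan blue quenching of extracellular signal. Values normalized to the HIV-TAT positive control (post-trypan blue). Three independent experiments, SD; one-way ANOVA with Tukey's post hoc test.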

HeLa = experiment: Cytotoxicity against human HeLa cells up to 64 uM after 2 hrs by resazurin dye based assay; assay type: cell-based
How it was run: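 HeLa cells exposed to peptides for 2 h, concentrations up to 64 μM. Resazurin then added for 18 h at 37 °C. Resorufin absorbance read at 540 and 620 nm, and viability % expressed as the A620/A540 ratio. Three independent experiments, standard deviation.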

Kallikrein-4, sequence (Q9Y5K2 whole entry): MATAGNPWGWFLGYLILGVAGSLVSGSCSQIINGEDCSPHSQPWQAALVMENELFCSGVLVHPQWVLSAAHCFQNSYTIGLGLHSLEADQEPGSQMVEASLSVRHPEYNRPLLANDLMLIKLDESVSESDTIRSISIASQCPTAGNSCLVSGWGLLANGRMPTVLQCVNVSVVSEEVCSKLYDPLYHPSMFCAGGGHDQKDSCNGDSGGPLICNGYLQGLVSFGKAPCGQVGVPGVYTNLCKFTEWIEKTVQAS

SMILES | Ki (Kallikrein-4) [nM] | Drug uptake [1] | Activity (HeLa)
CC[C@H](C)[C@@H]1NC(=O)[C@@H]2CSSC[C@@H]3NC(=O)[C@H](Cc4ccccc4)NC(=O)CNC(=O)CNC(=O)[C@H](CC(=O)O)NC(=O)[C@H](CO)NC(=O)CNC(=O)[C@H](CO)NC(=O)CNC(=O)[C@@H]4CSSC[C@H](NC(=O)[C@H](CC(=O)O)NC(=O)[C@H](CO)NC(=O)[C@H](CC(=O)O)NC(=O)[C@H](CCCNC(=N)N)NC(=O)[C@H](CCCNC(=N)N)NC(=O)[C@H](CSSC[C@H](NC1=O)C(=O)N[C@@H](CCCNC(=N)N)C(=O)NCC(=O)N[C@@H](CC(N)=O)C(=O)NCC(=O)N[C@@H](Cc1ccc(O)cc1)C(=O)N4)NC(=O)[C@H](CCCCN)NC(=O)[C@H](CCCCN)NC(=O)[C@H](CC(C)C)NC(=O)[C@H]([C@@H](C)CC)NC(=O)[C@H](CCCCN)NC(=O)[C@@H]1CCCN1C3=O)C(=O)N1CCC[C@H]1C(=O)NCC(=O)N[C@@H](C)C(=O)N2 | 1.3 | – | –
CC[C@H](C)[C@@H]1NC(=O)[C@@H]2CSSC[C@@H]3NC(=O)[C@H](C(C)C)NC(=O)CNC(=O)CNC(=O)[C@H](CC(=O)O)NC(=O)[C@H](CO)NC(=O)CNC(=O)[C@H](CO)NC(=O)CNC(=O)[C@@H]4CSSC[C@H](NC(=O)[C@H](CC(=O)O)NC(=O)[C@H](CO)NC(=O)[C@H](CC(=O)O)NC(=O)[C@H](CCCNC(=N)N)NC(=O)[C@H](CCCNC(=N)N)NC(=O)[C@H](CSSC[C@H](NC1=O)C(=O)N[C@@H](CCCNC(=N)N)C(=O)NCC(=O)N[C@@H](CC(N)=O)C(=O)NCC(=O)N[C@@H](Cc1ccc(O)cc1)C(=O)N4)NC(=O)[C@H](CCCCN)NC(=O)[C@H](CCCCN)NC(=O)[C@H](CC(C)C)NC(=O)[C@H]([C@@H](C)CC)NC(=O)[C@H](CCCCN)NC(=O)[C@H](CCC(N)=O)NC3=O)C(=O)N1CCC[C@H]1C(=O)NCC(=O)N[C@@H](C)C(=O)N2 | 0.13 | – | –
CC[C@H](C)[C@@H]1NC(=O)[C@@H]2CSSC[C@@H]3NC(=O)[C@H](C(C)C)NC(=O)CNC(=O)CNC(=O)[C@H](CC(=O)O)NC(=O)[C@H](CO)NC(=O)CNC(=O)[C@H](CO)NC(=O)CNC(=O)[C@@H]4CSSC[C@H](NC(=O)[C@H](CC(=O)O)NC(=O)[C@H](CO)NC(=O)[C@H](CC(=O)O)NC(=O)[C@H](CCCNC(=N)N)NC(=O)[C@H](CCCNC(=N)N)NC(=O)[C@H](CSSC[C@H](NC1=O)C(=O)N[C@@H](CCCNC(=N)N)C(=O)NCC(=O)N[C@@H](CC(N)=O)C(=O)NCC(=O)N[C@@H](Cc1ccc(O)cc1)C(=O)N4)NC(=O)[C@H](CCCCN)NC(=O)[C@H](CCCCN)NC(=O)[C@H](CC(C)C)NC(=O)[C@H]([C@@H](C)CC)NC(=O)[C@H](CCCNC(=N)N)NC(=O)[C@@H]1CCCN1C3=O)C(=O)N1CCC[C@H]1C(=O)NCC(=O)N[C@@H](C)C(=O)N2 | 0.3 | Not Active | –
CC[C@H](C)[C@@H]1NC(=O)[C@@H]2CSSC[C@@H]3NC(=O)[C@H](C(C)C)NC(=O)CNC(=O)CNC(=O)[C@H](CC(=O)O)NC(=O)[C@H](CO)NC(=O)CNC(=O)[C@H](CO)NC(=O)CNC(=O)[C@@H]4CSSC[C@H](NC(=O)[C@H](CC(=O)O)NC(=O)[C@H](CO)NC(=O)[C@H](CC(=O)O)NC(=O)[C@H](CCC(N)=O)NC(=O)[C@H](CCC(N)=O)NC(=O)[C@H](CSSC[C@H](NC1=O)C(=O)N[C@@H](CCCCN)C(=O)NCC(=O)N[C@@H](CC(N)=O)C(=O)NCC(=O)N[C@@H](Cc1ccc(O)cc1)C(=O)N4)NC(=O)[C@H](CCC(N)=O)NC(=O)[C@H](CCC(N)=O)NC(=O)[C@H](CC(C)C)NC(=O)[C@H]([C@@H](C)CC)NC(=O)[C@H](CCCNC(=N)N)NC(=O)[C@@H]1CCCN1C3=O)C(=O)N1CCC[C@H]1C(=O)NCC(=O)N[C@@H](C)C(=O)N2 (cyclo(ACICKGNGYCGSGSDGGVCPRILQQCQQDSDCPG); disulfide 2-19, 4-26, 10-32) | 1.8 | Not Active | Non-Toxic
